# Experimental data published in ChEMBL document CHEMBL1158703, “Psychopharmacological profile of the alkaloid psychollatine as a 5HT2A/C serotonin modulator” (2005).
# Active and inactive are the calls of the source.
# What was measured:
# Mus musculus [1] = experiment: Anxiolytic activity against CF1 mouse assessed as increase in latency to enter in the dark compartment 0.85 mg/kg for 5 mins; assay type: functional, organism-based; design: dose 0.85 mg/kg
# Outline: (§1)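 Light/dark box with a small black compartment and a large white one lit at 400 lx. Male CF1 mice were acclimatised for ≥1 h under dim red light. Diazepam in 10% propylene glycol was given i.p. 30 min before testing. Picrotoxin 1 mg/kg i.p. in saline was given 30 min before treatment. Read-outs: latency to first entry and time spent in the light area. N = 8–22, ANOVA then SNK.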
# Mus musculus [2] = experiment: Anxiolytic activity against CF1 mouse assessed as increase in number of crossings at 0.75 mg/kg after 30 mins by hole-board assay; assay type: functional, organism-based; design: dose 0.75 mg/kg
# Outline: (§2)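 Hole-board with photocell-counted head-dips; the board was marked into 16 squares of 10×10 cm. Male CF1 mice were acclimatised ≥1 h in dim light. Diazepam in 10% propylene glycol was given i.p. 30 min before testing. Picrotoxin 1 mg/kg i.p. was given 30 min before treatment. Head-dips, squares crossed and rearings were recorded over 5 min. N = 8–15, ANOVA then SNK.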
# Mus musculus [3] = experiment: Anticonvulsant activity against CF1 mouse assessed as protection against PTZ-induced convulsions at 0.8 mg/kg, ip for 60 mins; assay type: functional; conditions: route intraperitoneal
# Outline: (§3)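 Male adult CF1 mice (2 months at purchase, housed ≥2 weeks at 22 °C, 12 h light/dark). Drug given i.p. (0.1 mL/10 g); 30 min later PTZ 88 mg/kg s.c. Each mouse then observed singly for 60 min for clonic convulsions lasting >3 s. n = 10 per group. Fisher's exact test against vehicle (saline or 10% propylene glycol).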
# Mus musculus [4] = experiment: Effect on locomotory activity in CF1 mouse assessed as change in spontaneous activity at 0.75 and 0.85 mg/kg; assay type: functional, organism-based; design: dose 0.85 mg/kg
# Outline: (§4)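 Mice were habituated singly for 10 min in photocell activity cages and then dosed i.p. Diazepam was given in 10% propylene glycol. After 30 min, crossings were recorded for 15 min. n = 10–16, ANOVA then SNK.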
# Mus musculus [5] = experiment: Anxiolytic activity against CF1 mouse assessed as increase in time spent in light compartment at 0.85 mg/kg for 5 mins; assay type: functional, organism-based; design: dose 0.85 mg/kg; outline: as §1
# Mus musculus [6] = experiment: Effect on locomotory activity in CF1 mouse assessed as change in spontaneous activity at 3 to 30 mg/kg; assay type: functional, organism-based; outline: as §4
# Mus musculus [7] = experiment: Anticonvulsant activity against CF1 mouse assessed as protection against PTZ-induced convulsions at 20 mg/kg, ip for 60 mins; assay type: functional; conditions: route intraperitoneal; outline: as §3
# Mus musculus [8] = experiment: Anxiolytic activity against CF1 mouse assessed as increase in number of crossings at 0.75 mg/kg after 30 mins in presence of picrotoxin by hole-board assay; assay type: functional, organism-based; design: dose 0.75 mg/kg; outline: as §2
# Mus musculus [9] = experiment: Anxiolytic activity against CF1 mouse assessed as increase in number of rearings at 0.75 mg/kg after 30 mins in presence of picrotoxin by hole-board assay; assay type: functional, organism-based; design: dose 0.75 mg/kg; outline: as §2
# Mus musculus [10] = experiment: Anxiolytic activity against CF1 mouse assessed as increase in number of head dips at 0.75 mg/kg after 30 mins in presence of picrotoxin by hole-board assay; assay type: functional, organism-based; design: dose 0.75 mg/kg; outline: as §2
# Mus musculus [11] = experiment: Anxiolytic activity against CF1 mouse assessed as increase in number of head dips at 0.75 mg/kg after 30 mins by hole-board assay; assay type: functional, organism-based; design: dose 0.75 mg/kg; outline: as §2
# Mus musculus [12] = experiment: Anxiolytic activity against CF1 mouse assessed as increase in latency to enter in the dark compartment 0.85 mg/kg in presence of picrotoxin for 5 mins; assay type: functional, organism-based; design: dose 0.85 mg/kg; outline: as §1
# Mus musculus [13] = experiment: Anxiolytic activity against CF1 mouse assessed as increase in number of rearings at 0.75 mg/kg after 30 mins by hole-board assay; assay type: functional, organism-based; design: dose 0.75 mg/kg; outline: as §2
# Mus musculus [14] = experiment: Anxiolytic activity against CF1 mouse assessed as increase in time spent in light compartment at 0.85 mg/kg in presence of picrotoxin for 5 mins; assay type: functional, organism-based; design: dose 0.85 mg/kg; outline: as §1
# Mus musculus [15] = experiment: Effect on long term memory of CF1 mouse assessed as reduction in step down latency at 0.15 mg/kg by passive avoidance test; assay type: functional
# Outline: (§5)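 Step-down inhibitory avoidance in male CF1 mice. Training used a 0.3 mA scrambled footshock for 15 s on stepping down. The test session was 24 h later without shock, with a 300 s cutoff. For acquisition effects, drug (MK-801 or diazepam in 10% propylene glycol, i.p.) was given 30 min before training; the post-training group was dosed immediately after training. N = 20, medians (IQR).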
# Mus musculus [16] = experiment: Antidepressant activity in CF1 mouse assessed as decrease in duration of immobility at 0.15 mg/kg during final 4 mins of the 6 mins session by forced swimming test; assay type: functional
# Outline: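 Male adult CF1 mice, dosed i.p. Each mouse made to swim for 6 min in a 30 cm diameter cylinder holding 20 cm of water at 25 ± 1 °C. Immobility time was scored over the last 4 min. N = 10 per group, mean ± SEM, ANOVA against saline.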
# Mus musculus [17] = experiment: Effect on long term memory of CF1 mouse assessed as reduction in latency during aquisition at 0.15 mg/kg by passive avoidance test; assay type: functional; outline: as §5
# Mus musculus [18] = experiment: Effect on short term memory of CF1 mouse assessed as reduction in latency during aquisition at 0.15 mg/kg by passive avoidance test; assay type: functional
# Mus musculus [19] = experiment: Effect on short term memory of CF1 mouse assessed as reduction in step down latency at 0.15 mg/kg by passive avoidance test; assay type: functional
# Mus musculus [20] = experiment: Anxiolytic activity against CF1 mouse assessed as suppression of oxotremorine-treated tremors at 3 mg/kg; assay type: functional, organism-based; design: dose 3 mg/kg
# Outline: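 Mice received treatment i.p. 30 min before oxotremorine 0.5 mg/kg in saline. Each mouse was then placed alone in a transparent cage immediately after injection and tremor was scored. Data given as median (interquartile range); Kruskal–Wallis then Mann–Whitney U against saline + oxotremorine.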
# Mus musculus [21] = experiment: Antidepressant activity in CF1 mouse assessed as decrease in duration of immobility at 15 mg/kg during final 4 mins of the 6 mins session by forced swimming test; assay type: functional
compound,measurement,setting,value
CN1C(=O)CN=C(c2ccccc2)c2cc(Cl)ccc21 [DIAZEPAM],Activity,Mus musculus [1],Active
same,Activity,Mus musculus [2],Active
same,Activity,Mus musculus [3],10%
same,Activity,Mus musculus [4],inactive
same,Activity,Mus musculus [5],Active
same,Activity,Mus musculus [6],inactive
same,Activity,Mus musculus [7],0%
same,Activity,Mus musculus [8],inactive
same,Activity,Mus musculus [9],inactive
same,Activity,Mus musculus [10],inactive
same,Activity,Mus musculus [11],Active
same,Activity,Mus musculus [12],inactive
same,Activity,Mus musculus [13],Active
same,Activity,Mus musculus [14],inactive
C[C@]12N[C@H](Cc3ccccc31)c1ccccc12 [DIZOCILPINE],Activity,Mus musculus [15],6.2 s
same,Activity,Mus musculus [16],33.36 s
same,Activity,Mus musculus [17],6 s
same,Activity,Mus musculus [18],8.4 s
same,Activity,Mus musculus [19],16.5 s
CN1[C@@H]2C[C@@H](OC(=O)[C@H](CO)c3ccccc3)C[C@H]1[C@@H]1O[C@@H]12,Activity,Mus musculus [20],Active
CCC1(c2ccccc2)C(=O)NC(=O)NC1=O [PHENOBARBITAL],Activity,Mus musculus [3],10%
same,Activity,Mus musculus [7],0%
CN(C)CCCN1c2ccccc2CCc2ccccc21 [IMIPRAMINE],Activity,Mus musculus [21],46.05 s
